The results in this text go back to ChEMBL document CHEMBL4346727, “Synthesis and pharmacological evaluation of novel N-Mannich bases derived from 5,5-diphenyl and 5,5-di(propan-2-yl)imidazolidine-2,4-dione core” (Bioorg Med Chem Lett, 2019).

The source made the active and inactive calls. Unless noted, the calls are words filed in the database; no cut-off is given here.

Data set [1] is described as follows: Neurotoxicity in CD1 mouse at 100 mg/kg, ip measured after 1 hr by rotarod test. To be noted: in vivo.
Data set [2] in a line: Neurotoxicity in CD1 mouse at 300 mg/kg, ip and measured after 0.5 hrs by rotarod test. The format is toxicity, organism-based. To be noted: in vivo. Put shortly: (§1)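 Mice dosed intraperitoneally at 30, 100 and 300 mg/kg, then tested on the rotarod at 0.5 h and 4 h. The value recorded is the minimum dose at which neurotoxicity appeared. A dash means no neurotoxicity at the top dose of 300 mg/kg.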

Data set [3] deals with Mus musculus. Nature of the data set: Anticonvulsant activity in ip dosed CD1 mouse assessed as protection against 50 mA current-induced seizure and measured after 4 hrs by maximal electroshock seizure test. The class given is functional. The conditions noted are these: read-out: MED. Put shortly:
(§2)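 Mice were screened after intraperitoneal doses of 30, 100 and 300 mg/kg in the maximal electroshock and subcutaneous pentylenetetrazole tests, examined at 0.5 and 4 h. The value recorded is the minimum dose showing activity. No activity up to 300 mg/kg is scored as absent.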

Data set [4] in a line: Neurotoxicity in Sprague-Dawley rat at 30 mg/kg, po measured after 2 hr by rotarod test. The class given is toxicity, organism-based. To be noted: in vivo. Put shortly: (§3)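 Rats given one oral dose of 30 mg/kg and tested on the rotarod at 0.25, 0.5, 1, 2, 4 and 6 h.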
Data set [5] is described as follows: Neurotoxicity in CD1 mouse at 100 mg/kg, ip measured after 15 mins by rotarod test. To be noted: in vivo, 0.25 h.
Data set [6] in a line: Neurotoxicity in Sprague-Dawley rat at 30 mg/kg, po measured after 4 hr by rotarod test. The class given is toxicity, organism-based. To be noted: in vivo. Put shortly: as §3
Data set [7] deals with Rattus norvegicus. Nature of the data set: Anticonvulsant activity in Sprague-Dawley rat assessed as protection against 150 mA current-induced seizure at 30 mg/kg, po measured after 15 mins by maximal electroshock seizure test. The class given is functional, organism-based. Put shortly:
(§4)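 Rats received 30 mg/kg orally and were given maximal electroshock at 0.25, 0.5, 1, 2, 4 and 6 h. Read-out is the number of rats protected out of four.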

Data set [8] can be described thus: Neurotoxicity in Sprague-Dawley rat at 30 mg/kg, po measured after 30 mins by rotarod test. The class given is toxicity, organism-based. The conditions noted are these: in vivo, 0.5 h. Put shortly: as §3
Data set [9] has as its system Mus musculus. Nature of the data set: Anticonvulsant activity in CD1 mouse assessed as protection against 32 mA current-induced seizure at 100 mg/kg, ip measured after 15 mins by 6 Hz psychomotor seizure test.
Data set [10] is described as follows: Neurotoxicity in CD1 mouse at 100 mg/kg, ip measured after 2 hrs by rotarod test. To be noted: in vivo.
The nature of data set [11]: Neurotoxicity in CD1 mouse at 300 mg/kg, ip and measured after 4 hrs hrs by rotarod test. The class given is toxicity, organism-based. The conditions noted are these: in vivo. Put shortly: as §1
Data set [12] is described as follows: Neurotoxicity in CD1 mouse at 100 mg/kg, ip measured after 30 mins by rotarod test. The conditions noted are these: in vivo, 0.5 h.
The nature of data set [13]: Neurotoxicity in Sprague-Dawley rat at 30 mg/kg, po measured after 15 mins by rotarod test. The class given is toxicity, organism-based. To be noted: in vivo, 0.25 h. Put shortly: as §3
Data set [14] in a line: Neurotoxicity in CD1 mouse at 100 mg/kg, ip measured after 4 hrs by rotarod test. The conditions noted are these: in vivo.
Data set [15] has as its system Mus musculus. Put plainly: Anticonvulsant activity in CD1 mouse assessed as protection against subcutaneous pentylenetetrazole-induced seizures at 300 mg/kg, ip and measured after 4 hrs. The format is functional, organism-based. Put shortly:
as §2

Data set [16] is described as follows: Neurotoxicity in Sprague-Dawley rat at 30 mg/kg, po measured after 1 hr by rotarod test. The format is toxicity, organism-based. The conditions noted are these: in vivo. Put shortly: as §3
Data set [17] concerns Mus musculus. Put plainly: Anticonvulsant activity in CD1 mouse assessed as protection against 50 mA current-induced seizure at 300 mg/kg, ip and measured after 0.5 hrs by maximal electroshock seizure test. The class given is functional, organism-based. Put shortly: as §2
In data set [18] the test system is Mus musculus. Put plainly: Anticonvulsant activity in CD1 mouse assessed as protection against subcutaneous pentylenetetrazole-induced seizures at 300 mg/kg, ip and measured after 0.5 hrs. The format is functional, organism-based. Put shortly:
as §2

Data set [19] relates to Rattus norvegicus. Nature of the data set: Anticonvulsant activity in Sprague-Dawley rat assessed as protection against 150 mA current-induced seizure at 30 mg/kg, po measured after 2 hrs by maximal electroshock seizure test. The format is functional, organism-based. Put shortly:
as §4

Data set [20] concerns Rattus norvegicus. Put plainly: Anticonvulsant activity in Sprague-Dawley rat assessed as protection against 150 mA current-induced seizure at 30 mg/kg, po measured after 1 hr by maximal electroshock seizure test. The class given is functional, organism-based. Put shortly:
as §4

For data set [21], the system named is Rattus norvegicus. Nature of the data set: Anticonvulsant activity in Sprague-Dawley rat assessed as protection against 150 mA current-induced seizure at 30 mg/kg, po measured after 30 mins by maximal electroshock seizure test. The class given is functional, organism-based. Put shortly:
as §4

Data set [22] in a line: Neurotoxicity in ip dosed CD1 mouse and measured after 0.5 hrs by rotarod test. To be noted: in vivo. The format is toxicity, organism-based. Put shortly: as §1
Data set [23] has as its system Mus musculus. Put plainly: Anticonvulsant activity in CD1 mouse assessed as protection against 50 mA current-induced seizure at 300 mg/kg, ip and measured after 4 hrs by maximal electroshock seizure test. The format is functional, organism-based. Put shortly: as §2
Data set [24] has as its system Mus musculus. Nature of the data set: Anticonvulsant activity in ip dosed CD1 mouse assessed as protection against 50 mA current-induced seizure and measured after 0.5 hrs by maximal electroshock seizure test. The format is functional. The conditions noted are these: read-out: MED. Put shortly:
as §2

Data set [25] concerns Mus musculus. Put plainly: Anticonvulsant activity in CD1 mouse assessed as protection against 32 mA current-induced seizure at 100 mg/kg, ip measured after 2 hrs by 6 Hz psychomotor seizure test.
The nature of data set [26]: Neurotoxicity in ip dosed CD1 mouse and measured after 4 hrs by rotarod test. To be noted: in vivo. The format is toxicity, organism-based. Put shortly: as §1

As to `CC(C)C1(C(C)C)NC(=O)N(CN2CCN(c3cccc(C(F)(F)F)c3)CC2)C1=O`, the Activity result in [1], in [2], in [4], in [5], in data set [6] and in data set [8] was “Non-Toxic” in each case. The Activity result in [10], in [11], in [12], in data set [13], in data set [14] and in data set [16] was “Non-Toxic” in each case. Besides, the minimal effective dose in data set [3] came to 100 mg/kg. Besides, the result in data set [7], in data set [9], in [15] and in [17] was inactive. In addition, the MED result in data set [18] is “inactive”.
Consider `O=C1NC(c2ccccc2)(c2ccccc2)C(=O)N1CN1CCN(c2ccc(F)cc2)CC1`, for which the result in [19], in [7], in [15], in data set [17] and in [20] was inactive. The Activity result in [2], in [4], in data set [6], in data set [8], in data set [11] and in [13] was “Non-Toxic” each time. Further, the Activity result in data set [16] is reported as “Non-Toxic”. Also, the minimal effective dose in [3] amounted to 100 mg/kg. Further, the MED result in [18] is “inactive”.
Turning to `O=C1NC(c2ccccc2)(c2ccccc2)C(=O)N1CN1CCN(c2cccc(Cl)c2)CC1`, the Activity result in data set [2], in data set [4], in data set [6], in data set [8], in data set [11] and in data set [13] was “Non-Toxic” each time. Further, the Activity result in [16] is reported as “Non-Toxic”. Further, the outcome in data set [21], in data set [15] and in [17] was inactive. The minimal effective dose in [3] came to 100 mg/kg. For the same compound, the MED entry in data set [18] is “inactive”.
Take `CC(C)C1(C(C)C)NC(=O)N(CN2CCN(C)CC2)C1=O`: the minimal neurotoxic dose in data set [22] was 300 mg/kg. For the same compound, the result in data set [23] and in data set [15] was inactive. Moreover, the Activity entry in [11] is “Non-Toxic”. In data set [24], the minimal effective dose turned out to be 300 mg/kg. In addition, the MED entry in data set [18] is “inactive”.
With `O=C1NC(c2ccccc2)(c2ccccc2)C(=O)N1CN1CCN(c2ccccc2F)CC1`, the Activity result in data set [1], in [2], in [4], in data set [5], in data set [6] and in data set [8] was “Non-Toxic” throughout. Besides, the Activity entry in data set [10], in data set [11], in data set [12], in data set [13], in data set [14] and in [16] was “Non-Toxic” in each case. Further, in [3], the minimal effective dose was 30 mg/kg. Also, the result in [7], in data set [15] and in data set [17] was inactive. Moreover, the outcome in data set [25] was Active. Besides, in [18], the MED entry is “inactive”.
As to `CC(C)C1(C(C)C)NC(=O)N(CN2CCN(Cc3ccccc3)CC2)C1=O`, the minimal neurotoxic dose in [22] is 300 mg/kg. In addition, the outcome in data set [23], in data set [15] and in data set [17] was inactive. Further, in data set [11], the Activity result was “Non-Toxic”. Moreover, the MED result in data set [18] is “inactive”.
On to `CC(C)C1(C(C)C)NC(=O)N(CN2CCN(c3cccc(Cl)c3)CC2)C1=O`, for which the Activity result in [2], in [4], in data set [6], in data set [8], in data set [11] and in data set [13] was “Non-Toxic” each time. The Activity entry in data set [16] was “Non-Toxic”. The outcome in [21], in data set [7], in data set [15] and in [20] was inactive. The minimal effective dose in data set [3] and in data set [24] was 100 mg/kg in each case. Besides, the MED entry in [18] is “inactive”.
For the compound `CC(C)C1(C(C)C)NC(=O)N(CN2CCN(c3ccc(F)cc3)CC2)C1=O`, in data set [3], the minimal effective dose was 100 mg/kg. In data set [22], this compound yielded a minimal neurotoxic dose of 300 mg/kg. Besides, the MTC in [26] was 300 mg/kg. The result in data set [15] and in data set [17] was inactive. Besides, the MED result in data set [18] is “inactive”.
As to `O=C1NC(c2ccccc2)(c2ccccc2)C(=O)N1CN1CCN(c2ccccc2)CC1`, the Activity entry in data set [2], in data set [4], in [6], in data set [8], in data set [11] and in [13] was “Non-Toxic” throughout. The Activity result in data set [16] was “Non-Toxic”. In addition, the minimal effective dose is 100 mg/kg in data set [3] and 300 mg/kg in data set [24]. Moreover, the result in data set [15] was inactive. Also, in data set [18], the MED entry was “inactive”.
For `O=C1NC(c2ccccc2)(c2ccccc2)C(=O)N1CN1CCN(Cc2ccccc2)CC1`, the outcome in [19], in [15] and in data set [20] was inactive. Moreover, the Activity entry in data set [2], in data set [4], in [6], in data set [8], in [11] and in data set [13] was “Non-Toxic” in each case. Also, the Activity entry in [16] is given as “Non-Toxic”. Moreover, the minimal effective dose in data set [3] is 100 mg/kg; in [24] it was 300 mg/kg. For the same compound, in data set [18], the MED result was “inactive”.
